In ChEMBL document CHEMBL1124448, “Comparison of the biological effects of selected 5,8-dideazafolate analogues with their 2-desamino counterparts” (J Med Chem, 1989):
pIC50: −log10 of the molar value.

Legend:
[1] = system: L1210; experiment: Inhibition of the growth of methotrexate resistant L1210 leukemia/R 81 cells in culture; format: functional, cell-based; conditions: Mus musculus
Procedure, shortened: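 MTT viability assay, 48 h. Log-phase cells were plated at […] onto serial drug dilutions in RPMI 1640 with 10% fetal bovine serum, in 8% CO2, humidified. MTT (5 mg/mL stock) was added for 3 h and the formazan dissolved in 0.04 N HCl/2-propanol. A570 was read within 1 h. Each plate carried no-drug control and no-cell blank rows. IC50 determined.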

[2] = system: L1210; experiment: Inhibition of the growth of methotrexate sensitive L1210 leukemia/S cells in culture; format: functional, cell-based; conditions: Mus musculus
Procedure, shortened: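 MTT viability assay, 48 h. MTT (5 mg/mL stock) was added for 3 h and the formazan dissolved in 0.04 N HCl/2-propanol. A570 was read within 1 h. Each plate carried no-drug control and no-cell blank rows. IC50 determined.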

[3] = target: Thymidylate synthase (Mus musculus, UniProt P07607); experiment: Inhibition of L1210 leukemia thymidylate synthase (TS) enzyme; conditions: read-out: I50
Thymidylate synthase, sequence (P07607 whole entry): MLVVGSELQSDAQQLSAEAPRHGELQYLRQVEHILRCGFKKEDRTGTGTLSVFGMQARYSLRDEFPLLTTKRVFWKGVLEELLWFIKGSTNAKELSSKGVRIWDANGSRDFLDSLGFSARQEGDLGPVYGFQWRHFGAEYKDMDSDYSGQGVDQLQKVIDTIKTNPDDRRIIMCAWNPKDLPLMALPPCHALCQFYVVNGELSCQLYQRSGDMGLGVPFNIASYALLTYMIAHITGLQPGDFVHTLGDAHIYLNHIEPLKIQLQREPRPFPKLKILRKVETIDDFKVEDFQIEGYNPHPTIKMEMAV

Row | pIC50 [1] | pIC50 [2] | pIC50 [3] | SMILES
1 | 3.73 | 8.36 | – | CN(Cc1cnc2nc(N)nc(N)c2n1)c1ccc(C(=O)N[C@@H](CCC(=O)O)C(=O)O)cc1 [METHOTREXATE]
2 | < 3.70 | 5.49 | – | Nc1nc(=O)c2cc(NCc3ccc(C(=O)NC(CCC(=O)O)C(=O)O)cc3)ccc2[nH]1 (stereo not given)
3 | < 3.70 | 5.12 | – | Nc1nc(=O)c2cc(CSc3ccc(C(=O)NC(CCC(=O)O)C(=O)O)cc3)ccc2[nH]1 (stereo not given)
4 | < 3.70 | 6.55 | 4.31 | O=C(O)CCC(NC(=O)c1ccc(OCc2ccc3ncnc(O)c3c2)cc1)C(=O)O (stereo not given)
5 | < 3.70 | 6.28 | 4.60 | O=C(O)CCC(NC(=O)c1ccc(CNc2ccc3ncnc(O)c3c2)cc1)C(=O)O (stereo not given)
6 | < 3.70 | 5.89 | 4.86 | O=C(O)CCC(NC(=O)c1ccc(SCc2ccc3ncnc(O)c3c2)cc1)C(=O)O (stereo not given)
7 | 4.41 | 5.92 | – | Nc1nc(O)c2cc(COc3ccc(C(=O)NC(CCC(=O)O)C(=O)O)cc3)ccc2n1 (stereo not given)
8 | 4.12 | 6.57 | – | C#CCN(Cc1ccc2ncnc(O)c2c1)c1ccc(C(=O)NC(CCC(=O)O)C(=O)O)cc1 (stereo not given)
9 | 3.94 | – | – | C#CCN(Cc1ccc2[nH]c(N)nc(=O)c2c1)c1ccc(C(=O)NC(CCC(=O)O)C(=O)O)cc1 (stereo not given)
